In ChEMBL document CHEMBL1123957, “Cholecystokinin antagonists. Synthesis and biological evaluation of 3-substituted 1,4-benzodiazepin-2-amines” (J Med Chem, 1988):
pIC50: −log10 of the molar value.

Key:
[1] = biological target: T1, Cholecystokinin receptor (Rattus norvegicus, UniProt P30551+P30553); assay: Binding affinity towards cholecystokinin receptor by the displacement of [125I]CCK-33 in rat pancreatic tissue
T1 sequence (P30551 whole entry): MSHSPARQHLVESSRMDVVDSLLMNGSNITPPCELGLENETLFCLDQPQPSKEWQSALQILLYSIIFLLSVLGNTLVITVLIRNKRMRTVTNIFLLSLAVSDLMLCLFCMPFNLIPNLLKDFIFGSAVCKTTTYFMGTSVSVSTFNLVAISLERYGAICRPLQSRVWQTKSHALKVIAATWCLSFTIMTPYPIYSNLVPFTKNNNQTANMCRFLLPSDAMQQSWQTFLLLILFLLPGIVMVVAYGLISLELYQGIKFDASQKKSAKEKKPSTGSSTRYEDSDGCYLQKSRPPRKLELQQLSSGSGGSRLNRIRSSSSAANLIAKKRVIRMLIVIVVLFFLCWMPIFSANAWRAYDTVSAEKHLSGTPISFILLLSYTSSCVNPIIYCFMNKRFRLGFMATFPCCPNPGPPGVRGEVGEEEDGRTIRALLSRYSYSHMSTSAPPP
T1 sequence (P30553 whole entry): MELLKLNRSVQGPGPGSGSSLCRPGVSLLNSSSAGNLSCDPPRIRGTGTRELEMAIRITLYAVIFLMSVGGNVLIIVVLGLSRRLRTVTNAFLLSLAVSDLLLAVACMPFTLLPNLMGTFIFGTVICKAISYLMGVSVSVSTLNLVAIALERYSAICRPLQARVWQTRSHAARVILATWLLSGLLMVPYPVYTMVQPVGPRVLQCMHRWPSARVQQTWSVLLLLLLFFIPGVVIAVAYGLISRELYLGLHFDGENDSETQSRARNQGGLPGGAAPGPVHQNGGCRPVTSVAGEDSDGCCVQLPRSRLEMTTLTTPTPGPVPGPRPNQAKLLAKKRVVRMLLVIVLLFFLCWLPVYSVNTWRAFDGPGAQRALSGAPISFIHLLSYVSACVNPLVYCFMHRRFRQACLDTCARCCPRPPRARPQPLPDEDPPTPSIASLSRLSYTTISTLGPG
Method in brief: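 Radioligand displacement assays: [125I]CCK-33 binding to rat pancreas or guinea pig cerebral cortex tissue, and [125I]gastrin binding to guinea pig gastric glands, each run by earlier-described methods. Reported values are means of triplicate determinations.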

[2] = species: Cavia porcellus; assay: Inhibition of binding of [125I]gastrin to guinea pig gastric glands; conditions: Stomach

## CNC1=Nc2ccccc2C(c2ccccc2NC)=N[C@@H]1Cc1c[nH]c2ccccc12
[1]
  IC50: 100 µM
[2]
  pIC50: 4.00

## NC1=Nc2ccccc2C(c2ccccc2F)=N[C@@H]1Cc1c[nH]c2ccccc12
[1]
  IC50: 1.7 µM
[2]
  pIC50: 4.00

## N#CNC1=Nc2ccccc2C(c2ccccc2F)=N[C@@H]1Cc1c[nH]c2ccccc12
[1]
  IC50: 2 µM

## CNC1=Nc2ccccc2C(c2ccccc2F)=N[C@@H]1Cc1c[nH]c2ccccc12
[1]
  IC50: 4.4 µM
[2]
  pIC50: 4.17

## CNC1=Nc2ccc(Cl)cc2C(c2ccccc2)=[N+]([O-])C1 [CHLORDIAZEPOXIDE]
[1]
  IC50: 100 µM
[2]
  pIC50: 4.00

## O=C(O)CNC1=Nc2ccccc2C(c2ccccc2F)=N[C@@H]1Cc1c[nH]c2ccccc12
[1]
  IC50: 3.6 µM
[2]
  pIC50: 5.60

## CCCNC1=Nc2ccccc2C(c2ccccc2F)=N[C@@H]1Cc1c[nH]c2ccccc12
[1]
  IC50: 2.7 µM
[2]
  pIC50: 4.00

## CCOC(=O)CNC1=Nc2ccccc2C(c2ccccc2F)=N[C@@H]1Cc1c[nH]c2ccccc12
[1]
  IC50: 23 µM
[2]
  pIC50: 4.00

## Fc1ccccc1C1=N[C@H](Cc2c[nH]c3ccccc23)C(Nc2ccccc2)=Nc2ccccc21
[1]
  IC50: 34 µM
